Published values from different studies.
Each line is one published result; the experiments were not run side by side.
Effect on: cell growth or viability

Structure (SMILES) | cell line | assay | setting | IC50
C[C@@H](Oc1cc(-c2cnn(C3CCNCC3)c2)cnc1N)c1c(Cl)ccc(F)c1Cl | SW-1736 | MTT | 72 h | 2.5 µM
COc1cc(Nc2nccc(-c3cnn4nc(OC)ccc34)n2)cc(C(F)(F)F)c1 | HuTu80 | ATP luminescence |  | 0.15 µM
Cc1cc(Nc2ncc(Cl)c(Nc3ccccc3S(=O)(=O)C(C)C)n2)c(OC(C)C)cc1C1CCNCC1 | BJ |  | 72 h | 2.6 µM
C[C@H]1O[C@@H](n2cc(F)c(=O)[nH]c2=O)[C@H](O)[C@@H]1O | IOSE-144 | CCK-8 | 48 h | 16.5 µM
CN(C)C/C=C/C(=O)Nc1cc2c(Nc3ccc(F)c(Cl)c3)ncnc2cc1O[C@H]1CCOC1 | KB-C2 | MTT | 72 h | 4.9 µM
C[C@@H](Oc1cc(-c2cnn(C3CCNCC3)c2)cnc1N)c1c(Cl)ccc(F)c1Cl | BJ |  | 72 h | 2.11 µM
O=C(N/N=C/c1c(O)ccc2ccccc12)c1cc(-c2ccc3ccccc3c2)n[nH]1 | 1205Lu | MTS | 24 h | 20.4 µM
COc1cccc2c1C(=O)c1c(O)c3c(c(O)c1C2=O)C[C@@](O)(C(=O)CO)C[C@@H]3O[C@H]1C[C@H](N)[C@H](O)[C@H](C)O1 | 4T1.2 | MTT | 48 h | 0.272 mg/L
Cc1cccc(-n2ncc(Br)c(Br)c2=O)c1 | NCI-H2444 | resazurin | 96 h | 0.31 µM
Oc1ccc(Nc2nc(-c3ccc(Cl)cc3)cs2)cc1 | 1205Lu | MTS | 72 h | 71.8 µM
Cc1[nH]c(/C=C2\C(=O)Nc3ccc(S(=O)(=O)N(C)c4cccc(Cl)c4)cc32)c(C)c1C(=O)N1CCN(C)CC1 | BJ |  | 72 h | 5.19 µM
